The source made the active and inactive calls. The calls are words filed in the database; no cut-off is given here.
Columns and labels:
[1] = system: HL-60; experiment: Effect on cell growth in human HL60 cells assessed as cell number per mL at 2 uM; format: functional; design: scale not given here
Procedure, shortened: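 HL-60 cells in RPMI 1640 with 10% FBS and 2 mM glutamine, 37 °C, 5% CO2, doubling time about 24 h. Exposed 24 h to 2 µM compound diluted from DMSO into medium. Cells per mL counted with a Coulter counter.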

[2] = system: HL-60; experiment: Induction of cell death in human HL60 cells at 2 uM by propidium iodide staining method; format: functional
Procedure, shortened: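 HL-60 cells in RPMI 1640 with 10% FBS and 2 mM glutamine at 37 °C, 5% CO2, exposed for 24 h to compound diluted in medium from DMSO. Cells were counterstained with propidium iodide (5 µg/mL) for plasma membrane integrity and analysed by flow cytometry. The readout is the percentage of PI-positive cells.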

[3] = system: Cancer cell lines; experiment: Inhibition of human colon cancer cells; format: functional; settings: for TGI: read-out: pTGI (converted)
Procedure, shortened: (§1)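 NCI 60-cell-line panel, with results grouped by tissue subpanel. Compounds dissolved in DMSO and tested at five 10-fold dilutions, top concentration 10^-4 M. Values given as -log molar concentration for 50% growth inhibition (pGI50), total growth inhibition (pTGI) and 50% cell kill (pLC50), with subpanel means calculated.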

[4] = molecular target: T1, S-adenosylmethionine decarboxylase proenzyme (Homo sapiens) (UniProt P17707); experiment: Inhibition of human S-adenosyl methionine decarboxylase in HL60 cells at 1 to 100 uM; format: cell-based; settings: HL-60
T1 sequence (whole entry): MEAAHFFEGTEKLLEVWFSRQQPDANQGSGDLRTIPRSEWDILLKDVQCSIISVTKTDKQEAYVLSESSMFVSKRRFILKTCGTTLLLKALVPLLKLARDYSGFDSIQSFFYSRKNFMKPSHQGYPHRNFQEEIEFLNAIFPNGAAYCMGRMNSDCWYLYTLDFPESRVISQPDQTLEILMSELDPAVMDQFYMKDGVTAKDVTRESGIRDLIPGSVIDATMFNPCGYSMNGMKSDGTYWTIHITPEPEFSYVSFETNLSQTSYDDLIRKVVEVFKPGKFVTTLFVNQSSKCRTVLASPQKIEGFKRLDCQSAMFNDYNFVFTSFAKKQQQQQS

[5] = system: HL-60; experiment: Induction of apoptosis in human HL60 cells assessed as caspase activity after 4 hrs; format: functional, cell-based
Procedure, shortened: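 HL-60 cells treated 4 h across a range of concentrations. DEVD-cleaving caspase (DEVDase) activity measured fluorimetrically in cell extracts. One typical experiment shown, repeated at least twice.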

[6] = system: HL-60; experiment: Induction of cell death in human HL60 cells assessed as LDH release at 5 uM after 24 hrs; format: functional, cell-based
Procedure, shortened: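 HL-60 cells exposed 24 h to 5 µM. Medium aliquots collected and LDH activity determined spectrophotometrically from NADH at 340 nm. One typical experiment shown, repeated at least twice.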

[7] = system: HL-60; experiment: Induction of apoptosis in human HL60 cells assessed as chromatin condensation at 5 uM after 3 hrs; format: functional, cell-based
Procedure, shortened: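 HL-60 cells on glass coverslips treated 3 h with 5 µM. Cells fixed in 4% paraformaldehyde in PBS and stained with Hoechst 0.1 µg/mL. Nuclear morphology (chromatin condensation, apoptotic bodies) scored by fluorescence microscopy. Experiment repeated at least twice.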

[8] = system: HL-60; experiment: Disruption of mitochondrial membrane potential in human HL60 cells at 5 uM after 1 hr; format: functional, cell-based
Procedure, shortened: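 HL-60 cells exposed to 5 µM for 1 h, then loaded with 40 nM DiOC6 for 40 min at 1 × 10⁶ cells/mL, 37 °C, in the dark. Mitochondrial membrane potential read by flow cytometry. Mean ± SEM of triplicate determinations.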

[9] = system: HL-60; experiment: Increase in peroxide formation in human HL60 cells at 5 uM after 3 hrs; format: functional, cell-based
Procedure, shortened: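 Intracellular peroxides measured in HL-60 cells after 3 h at 5 µM. Cells incubated with 5 µM DCF-DA for 30 min at 37 °C, then read by flow cytometry. Mean ± SEM of triplicates.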

[10] = system: HL-60; experiment: Effect on energy metabolism assessed as increase in AMP/ATP ratio in human HL60 cells at 5 uM after 3 hrs; format: functional, cell-based
Procedure, shortened: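 HL-60 cells treated 3 h with 5 µM. Adenine nucleotide levels measured and the AMP/ATP ratio calculated from them. Mean ± SEM of triplicate determinations.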

[11] = system: Leukemia cell; experiment: Inhibition of human leukemia cells; format: functional; settings: for TGI: read-out: pTGI (converted); procedure, shortened: as §1
[12] = system: Cancer cell lines; experiment: Inhibition of human non-small cell lung cancer cells; format: functional; settings: for TGI: read-out: pTGI (converted); procedure, shortened: as §1
[13] = system: Cancer cell lines; experiment: Inhibition of human CNS cancer cells; format: functional; settings: for TGI: read-out: pTGI (converted); procedure, shortened: as §1
[14] = system: Melanoma cell; experiment: Inhibition of human melanoma cells; format: functional; settings: for TGI: read-out: pTGI (converted); procedure, shortened: as §1
[15] = system: Cancer cell lines; experiment: Inhibition of human ovarian cancer cells; format: functional; settings: for TGI: read-out: pTGI (converted); procedure, shortened: as §1
[16] = system: Cancer cell lines; experiment: Inhibition of human renal cancer cells; format: functional; settings: for TGI: read-out: pTGI (converted); procedure, shortened: as §1
[17] = system: Cancer cell lines; experiment: Inhibition of human prostate cancer cells; format: functional; settings: for TGI: read-out: pTGI (converted); procedure, shortened: as §1
[18] = system: Cancer cell lines; experiment: Inhibition of human breast cancer cells; format: functional; settings: for TGI: read-out: pTGI (converted); procedure, shortened: as §1
[19] = system: HL-60; experiment: Cell cycle arrest in human HL60 cells assessed as accumulation at G0/G1 phase at 2 uM; format: functional
Procedure, shortened: (§2)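 HL-60 cells kept in RPMI 1640 with 10% FBS and 2 mM glutamine at 37 °C, 5% CO2. Treated 24 h at 2 µM from DMSO stock diluted in medium. Cells fixed in cold 70% ethanol and stained with propidium iodide 50 µg/mL plus RNAase 10 µg/mL for 30 min. DNA profiles read by flow cytometry on ≥10 000 cells, and phase percentages calculated.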

[20] = system: HL-60; experiment: Cell cycle arrest in human HL60 cells assessed as accumulation at S phase at 2 uM; format: functional; procedure, shortened: as §2
[21] = system: HL-60; experiment: Cell cycle arrest in human HL60 cells assessed as accumulation at G2/M phase at 2 uM; format: functional; procedure, shortened: as §2

SMILES	Activity [1]	Activity [2]	GI50 [3]	TGI [3]	GI50 [11]	TGI [11]	GI50 [12]	TGI [12]	GI50 [13]	TGI [13]	GI50 [14]	TGI [14]	GI50 [15]	TGI [15]	GI50 [16]	TGI [16]	GI50 [17]	TGI [17]	GI50 [18]	TGI [18]	further results
Cc1nn2c(/C=N/NC(=N)N)c(-c3ccc(Cl)c([N+](=O)[O-])c3)nc2s1	410	31%	0.646 µM	2.82 µM	0.575 µM	3.63 µM	3.31 µM	11.5 µM	1.23 µM	9.77 µM	1.45 µM	2.95 µM	1.48 µM	4.27 µM	1.23 µM	3.63 µM	1.1 µM	2.63 µM	1.02 µM	6.92 µM	Activity [4]: Active; Activity [5]: Dose-dependent effect; Activity [6]: Active; Activity [7]: Active; Activity [8]: Active; Activity [9]: Active; Activity [10]: Active; Activity [19]: 29.9%; Activity [20]: 53.6%; Activity [21]: 16.5%
Cc1cn2c(/C=N/NC(=N)NN)c(-c3ccc(Cl)c([N+](=O)[O-])c3)nc2s1	760	7.8%	0.955 µM	2.09 µM	6.31 µM		2.4 µM	9.77 µM	1.12 µM	2.95 µM	1.82 µM	4.57 µM	1.29 µM	3.72 µM	3.24 µM	8.51 µM	3.39 µM	9.55 µM	1.55 µM	5.37 µM	Activity [19]: 35%; Activity [20]: 51.9%; Activity [21]: 13.1%
Cc1cn2c(/C=N/NC(=N)N)c(-c3cc(Cl)sc3Cl)nc2s1	750	7.4%	1.02 µM	3.98 µM	0.891 µM	1.78 µM	1.1 µM	3.63 µM	1.12 µM	4.37 µM	1.05 µM	3.09 µM	1.02 µM	2.34 µM	1.23 µM	3.02 µM	0.794 µM	1.48 µM	1.23 µM	2.63 µM	Activity [19]: 35.3%; Activity [20]: 50%; Activity [21]: 14.7%
Cc1cn2c(/C=N/NC3=NCCN3)c(-c3ccc(Cl)c([N+](=O)[O-])c3)nc2s1	780	11.9%	1.2 µM	10 µM	0.676 µM	6.17 µM	1.55 µM	6.03 µM	1.07 µM	4.27 µM	0.977 µM	2.4 µM	1.41 µM	3.39 µM	1.45 µM	3.72 µM	1.15 µM	2.95 µM	1.82 µM	7.59 µM	Activity [19]: 31.3%; Activity [20]: 53.7%; Activity [21]: 15%
COc1cc(OC)cc(-c2nc3sccn3c2/C=N/NC(=N)N)c1			6.03 µM	14.8 µM	10.2 µM	19.1 µM	9.33 µM	20.4 µM	8.13 µM	17.4 µM	8.51 µM	17.8 µM	7.94 µM	17 µM	8.51 µM	17.8 µM	9.33 µM	16.2 µM	10 µM	20.4 µM	
N=C(N)N/N=C/c1c(-c2cccs2)nc2sccn12			9.77 µM	24 µM	6.76 µM	38 µM	12.9 µM	29.5 µM	12 µM	25.7 µM	15.1 µM	28.8 µM	10.2 µM	26.9 µM	8.32 µM	21.9 µM	12.3 µM	24.5 µM	14.8 µM	28.2 µM	
Cc1cc(-c2nc3sc(C)cn3c2/C=N/NC(=N)N)c(C)s1			3.72 µM	11.7 µM	47.9 µM		9.77 µM	25.1 µM	8.32 µM	18.2 µM	7.41 µM	15.1 µM	12 µM	33.1 µM	14.1 µM	32.4 µM	4.79 µM	19.1 µM	4.47 µM	13.5 µM	
N=C(N)N/N=C/c1c(-c2cc(Cl)sc2Cl)nc2n1CCS2			1.82 µM	16.2 µM	10.2 µM	24.5 µM	11.2 µM	22.4 µM	8.71 µM	17.4 µM	10 µM	20.4 µM	10.5 µM	22.9 µM	10 µM	20 µM	8.13 µM	15.1 µM	12.3 µM	22.9 µM	
